The results in this text go back to ChEMBL document CHEMBL4406804, “Discovery of a Potent Steroidal Glucocorticoid Receptor Antagonist with Enhanced Selectivity against the Progesterone and Androgen Receptors (OP-3633)” (J Med Chem, 2019).

For orientation: AUC means concentration integrated over time. By Emax is commonly meant the maximal effect, on the per cent scale that the assay sets. As usually defined, the IC50 is the concentration that gives 50% inhibition. One may read the half-life as the time in which the quantity being followed falls by half. What is called Cmax is the maximum level reached in the sampled fluid or tissue.

Data set [1] in a line: Toxicity in female rat assessed as effect on body weight at 250 mg/kg/day, po administered once daily via gavage for 14 days. Format: organism-based. Particulars: in vivo, 336 h.
Data set [2] is described as follows: Volume of distribution at steady state in rat at 0.5 mg/kg, iv. It is filed as ADME, organism-based. Particulars: in vivo, read-out: Vdss. A digest of the protocol:
(§1)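 Rat PK study. The iv dose of 0.5 mg/kg was given in 10% DMSO, 70% PEG 400 and 20% water. The oral dose of 5 mg/kg was given in 5% DMSO / 95% of 0.2% Tween 80 in 0.25% CMC, adjusted to pH 4 for one compound. Read-outs were CL, Vss, iv t1/2, F, Cmax and AUC.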

Data set [3] can be described thus: AUC in mini-pig at 5 mg/kg, po. It is filed as ADME, organism-based, Sus scrofa domesticus. The settings on record: in vivo.
In a further data set the target is T1, Androgen receptor (Homo sapiens, UniProt P10275).
T1 sequence (P10275 whole entry): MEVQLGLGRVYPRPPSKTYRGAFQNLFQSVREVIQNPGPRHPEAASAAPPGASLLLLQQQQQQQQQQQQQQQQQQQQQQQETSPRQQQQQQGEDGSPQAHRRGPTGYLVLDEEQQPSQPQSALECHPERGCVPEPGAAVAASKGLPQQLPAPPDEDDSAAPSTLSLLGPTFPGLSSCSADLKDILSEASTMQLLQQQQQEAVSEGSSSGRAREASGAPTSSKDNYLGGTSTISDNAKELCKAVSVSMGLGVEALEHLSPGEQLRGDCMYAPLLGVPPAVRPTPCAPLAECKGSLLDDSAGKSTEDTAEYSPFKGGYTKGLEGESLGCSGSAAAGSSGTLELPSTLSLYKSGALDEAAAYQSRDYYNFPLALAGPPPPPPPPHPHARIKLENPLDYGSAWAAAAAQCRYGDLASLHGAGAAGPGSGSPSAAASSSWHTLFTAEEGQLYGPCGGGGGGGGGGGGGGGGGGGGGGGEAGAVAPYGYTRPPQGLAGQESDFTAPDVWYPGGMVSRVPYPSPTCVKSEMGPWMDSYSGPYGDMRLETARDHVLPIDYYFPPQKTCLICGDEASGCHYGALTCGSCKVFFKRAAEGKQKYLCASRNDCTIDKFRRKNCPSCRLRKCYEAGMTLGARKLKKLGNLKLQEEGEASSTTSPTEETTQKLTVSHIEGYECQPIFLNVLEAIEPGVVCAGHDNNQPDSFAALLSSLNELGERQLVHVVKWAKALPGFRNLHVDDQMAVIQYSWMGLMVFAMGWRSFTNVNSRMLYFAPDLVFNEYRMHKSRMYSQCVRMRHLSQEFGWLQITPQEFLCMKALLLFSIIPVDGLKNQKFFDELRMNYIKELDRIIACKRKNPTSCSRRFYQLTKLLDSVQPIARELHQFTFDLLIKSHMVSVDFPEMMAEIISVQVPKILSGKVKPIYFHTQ
The data set is described as follows: Agonist activity at human androgen receptor in human LNCAP cells harboring firefly luciferase gene after 20 hrs by One-Glo luciferase reporter gene assay relative to mifepristone. Format: cell-based. A digest of the protocol: (§2)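 Cell-based luciferase reporter assays for GR, AR and PR, run in agonist and antagonist modes. Potency and Emax are averages of at least two determinations, reported with SD.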
(Reporter assays use an easily measured gene product as a stand-in for the process of interest.)

A further data set deals with T2, Cytochrome P450 2C8 (Homo sapiens, UniProt P10632).
T2 sequence (P10632 whole entry): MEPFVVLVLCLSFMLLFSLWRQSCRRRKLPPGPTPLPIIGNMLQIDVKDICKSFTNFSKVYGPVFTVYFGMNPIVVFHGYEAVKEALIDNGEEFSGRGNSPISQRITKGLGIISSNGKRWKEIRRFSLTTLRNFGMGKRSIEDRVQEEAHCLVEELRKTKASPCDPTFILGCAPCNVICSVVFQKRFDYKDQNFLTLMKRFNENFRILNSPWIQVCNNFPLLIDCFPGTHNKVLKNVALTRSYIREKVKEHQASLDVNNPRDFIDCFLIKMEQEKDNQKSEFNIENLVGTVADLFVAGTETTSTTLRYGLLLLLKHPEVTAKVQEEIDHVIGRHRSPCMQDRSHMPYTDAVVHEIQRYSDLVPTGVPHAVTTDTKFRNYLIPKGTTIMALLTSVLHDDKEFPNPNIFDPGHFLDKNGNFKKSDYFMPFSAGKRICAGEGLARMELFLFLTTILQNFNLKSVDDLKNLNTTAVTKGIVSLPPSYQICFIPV
The data set is described as follows: Inhibition of CYP2C8 (unknown origin) using paclitaxel as substrate. Format: ADME.

Data set [4] in a line: AUC in dog at 5 mg/kg, po. Format: ADME, organism-based, Canis lupus familiaris. Particulars: in vivo.
The nature of data set [5]: Half-life in rat at 0.5 mg/kg, iv. Format: ADME, organism-based. The settings on record: in vivo. The method in brief:
as §1

The nature of data set [6]: Cmax in rat at 5 mg/kg, po. It is filed as ADME, organism-based. Also on record: dose 5 mg/kg, route oral. The settings on record: in vivo. The method in brief:
as §1

Data set [7] deals with T3, Glucocorticoid receptor (Homo sapiens) (UniProt P04150).
T3 sequence (whole entry): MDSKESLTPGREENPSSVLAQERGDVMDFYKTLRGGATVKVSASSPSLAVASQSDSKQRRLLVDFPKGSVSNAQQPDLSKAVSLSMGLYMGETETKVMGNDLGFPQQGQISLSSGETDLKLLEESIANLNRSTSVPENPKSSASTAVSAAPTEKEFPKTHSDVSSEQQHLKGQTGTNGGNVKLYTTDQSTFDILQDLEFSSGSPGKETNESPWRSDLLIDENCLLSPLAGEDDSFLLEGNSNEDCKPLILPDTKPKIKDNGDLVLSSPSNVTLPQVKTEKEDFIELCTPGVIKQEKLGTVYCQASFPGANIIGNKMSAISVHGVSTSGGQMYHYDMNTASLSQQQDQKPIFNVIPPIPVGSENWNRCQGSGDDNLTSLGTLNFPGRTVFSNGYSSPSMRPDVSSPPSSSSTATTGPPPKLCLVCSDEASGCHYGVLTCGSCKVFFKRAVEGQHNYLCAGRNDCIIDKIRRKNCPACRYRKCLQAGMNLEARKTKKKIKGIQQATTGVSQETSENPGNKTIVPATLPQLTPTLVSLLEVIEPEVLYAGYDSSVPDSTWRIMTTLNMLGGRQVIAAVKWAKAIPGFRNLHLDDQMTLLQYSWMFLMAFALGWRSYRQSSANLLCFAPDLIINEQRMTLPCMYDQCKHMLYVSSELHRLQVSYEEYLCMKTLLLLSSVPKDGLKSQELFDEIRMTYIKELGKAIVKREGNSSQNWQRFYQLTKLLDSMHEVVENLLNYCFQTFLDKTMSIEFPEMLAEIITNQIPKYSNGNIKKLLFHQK
The data set is described as follows: Antagonist activity at human glucocorticoid receptor expressed in CHO-K1 cells harboring firefly luciferase gene assessed as inhibition of glucocorticoid receptor activity at 0.01 to 10000 nM after 20 hrs by One-Glo luciferase reporter gene assay relative to mifepristone. Format: cell-based. Also on record: scale not given: the % may be the effect or the level left. A digest of the protocol: as §2

Data set [8] in a line: Half-life in dog at 0.5 mg/kg, iv. It is filed as ADME, organism-based, Canis lupus familiaris. Particulars: in vivo.

Consider `CC#C[C@]1(O)CC[C@H]2[C@@H]3CCC4=CC(=O)CC[C@]4(C)[C@H]3[C@@H](c3ccc(N(C)C)cc3)C[C@@]21C`, for which the Activity entry was “Non-Toxic” in data set [1] and 100% in data set [7]. Further, in data set [2], the Vd was determined as 4.7 L/kg. Further, the exposure (AUC) came out at 2450 ng·h/mL in data set [3] and 5930 ng·h/mL in data set [4]. The compound also had a maximal response (Emax) at 20 h at Androgen receptor of 13.3%. On Cytochrome P450 2C8, this compound returned an IC50 of 8 µM. Moreover, the half-life is 1.8 h in data set [5] and 16.2 h in data set [8]. For the same compound, in data set [6], the maximum concentration (Cmax) came to 518 ng/mL.
